Results as given in publication PMC9359741 (Clinical Cancer Research, 2022).
Several values for one entry are separate records, joined by “and”; a condition that tells them apart may be missing. Equal entries are not always repeated. Where two headings read alike, the source gives them in different places.

Test system: patients with selected advanced solid tumors
Format: in vivo, human
Conditions: Phase 1b
Procedure, shortened: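 Adults (≥18 y) with histologically or cytologically confirmed selected advanced solid tumours. Oral test compound started at 200 mg QD, with planned escalation to 400 mg QD, plus anti-PD-1 antibody 2 mg/kg IV every 3 weeks. DLT incidence defined the MTD (DLT criteria in supplement). AEs and lab abnormalities were graded by CTCAE v4.03 in all patients given ≥1 dose and summarized descriptively.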

Cc1cccc(Cn2nc(C3CC3)c3c(NC(=O)c4cnc5cc(OCCN6CCN(C)CC6)ccn45)cccc32)n1 [ARRY-382]
Deaths (12 due to disease progression, 3 for reasons unknown): Fifteen | ARRY-382-related grade ≥3 AEs (200-mg cohort): 50.0% | Discontinued due to AEs (primary reason) (200-mg cohort, one patient): 16.7% | ARRY-382-related grade ≥3 AEs (300-mg cohort): 100.0% | ARRY-382-related SAE (Grade 3 ALT and AST increased) (300-mg cohort, one patient): 16.7% | ARRY-382-related grade ≥3 AEs (400-mg cohort): 42.9% | ARRY-382-related AEs: ALT increased (ARRY-382 200 mg, N = 6): 2 (33.3) n (%) | ARRY-382-related AEs: AST increased (ARRY-382 200 mg, N = 6): 1 (16.7) n (%) | ARRY-382-related AEs: All AEs (ARRY-382 200 mg, N = 6): 5 (83.3%) n (%) and 5 (83.3) n (%) | ARRY-382-related AEs: Amylase increased (ARRY-382 200 mg, N = 6): 1 (16.7) n (%) | ARRY-382-related AEs: Blood CPK increased (ARRY-382 200 mg, N = 6): 2 (33.3) n (%) | ARRY-382-related AEs: Blood alkaline phosphatase increased (ARRY-382 200 mg, N = 6): 1 (16.7) n (%) | ARRY-382-related AEs: Chills (ARRY-382 200 mg, N = 6): 1 (16.7) n (%) | ARRY-382-related AEs: Fatigue (ARRY-382 200 mg, N = 6): 2 (33.3) n (%) | ARRY-382-related AEs: Lipase increased (ARRY-382 200 mg, N = 6): 1 (16.7) n (%) | ARRY-382-related AEs: Nausea (ARRY-382 200 mg, N = 6): 0 (0.0) n (%) | ARRY-382-related AEs: Pruritus (ARRY-382 200 mg, N = 6): 2 (33.3) n (%) | ARRY-382-related AEs: Pyrexia (ARRY-382 200 mg, N = 6): 1 (16.7) n (%) | ARRY-382-related AEs: Rash maculo-papular (ARRY-382 200 mg, N = 6): 1 (16.7) n (%) | ARRY-382-related AEs: Thrombocytopenia (ARRY-382 200 mg, N = 6): 0 (0.0) n (%) | ARRY-382-related AEs: ALT increased (ARRY-382 300 mg, N = 6): 3 (50.0) n (%) | ARRY-382-related AEs: AST increased (ARRY-382 300 mg, N = 6): 5 (83.3) n (%) | ARRY-382-related AEs: All AEs (ARRY-382 300 mg, N = 6): 6 (100.0%) n (%) and 6 (100.0) n (%) | ARRY-382-related AEs: Amylase increased (ARRY-382 300 mg, N = 6): 3 (50.0) n (%) | ARRY-382-related AEs: Blood CPK increased (ARRY-382 300 mg, N = 6): 3 (50.0) n (%) | ARRY-382-related AEs: Blood alkaline phosphatase increased (ARRY-382 300 mg, N = 6): 2 (33.3) n (%) | ARRY-382-related AEs: Chills (ARRY-382 300 mg, N = 6): 0 (0.0) n (%) | ARRY-382-related AEs: Fatigue (ARRY-382 300 mg, N = 6): 2 (33.3) n (%) | ARRY-382-related AEs: Lipase increased (ARRY-382 300 mg, N = 6): 4 (66.7) n (%) | ARRY-382-related AEs: Nausea (ARRY-382 300 mg, N = 6): 1 (16.7) n (%) | ARRY-382-related AEs: Pruritus (ARRY-382 300 mg, N = 6): 2 (33.3) n (%) | ARRY-382-related AEs: Pyrexia (ARRY-382 300 mg, N = 6): 0 (0.0) n (%) | ARRY-382-related AEs: Rash maculo-papular (ARRY-382 300 mg, N = 6): 2 (33.3) n (%) | ARRY-382-related AEs: Thrombocytopenia (ARRY-382 300 mg, N = 6): 1 (16.7) n (%) | ARRY-382-related AEs: ALT increased (ARRY-382 400 mg, N = 7): 2 (28.6) n (%) | ARRY-382-related AEs: AST increased (ARRY-382 400 mg, N = 7): 2 (28.6) n (%) | ARRY-382-related AEs: All AEs (ARRY-382 400 mg, N = 7): 5 (71.4%) n (%) and 5 (71.4) n (%) | ARRY-382-related AEs: Amylase increased (ARRY-382 400 mg, N = 7): 1 (14.3) n (%) | ARRY-382-related AEs: Blood CPK increased (ARRY-382 400 mg, N = 7): 2 (28.6) n (%) | ARRY-382-related AEs: Blood alkaline phosphatase increased (ARRY-382 400 mg, N = 7): 2 (28.6) n (%) | ARRY-382-related AEs: Chills (ARRY-382 400 mg, N = 7): 1 (14.3) n (%) | ARRY-382-related AEs: Fatigue (ARRY-382 400 mg, N = 7): 0 (0.0) n (%) | ARRY-382-related AEs: Lipase increased (ARRY-382 400 mg, N = 7): 1 (14.3) n (%) | ARRY-382-related AEs: Nausea (ARRY-382 400 mg, N = 7): 2 (28.6) n (%) | ARRY-382-related AEs: Pruritus (ARRY-382 400 mg, N = 7): 0 (0.0) n (%) | ARRY-382-related AEs: Pyrexia (ARRY-382 400 mg, N = 7): 1 (14.3) n (%) | ARRY-382-related AEs: Rash maculo-papular (ARRY-382 400 mg, N = 7): 1 (14.3) n (%) | ARRY-382-related AEs: Thrombocytopenia (ARRY-382 400 mg, N = 7): 1 (14.3) n (%) | ARRY-382-related AEs: ALT increased (Total, N = 19): 7 (36.8) n (%) | ARRY-382-related AEs: AST increased (Total, N = 19): 8 (42.1) n (%) | ARRY-382-related AEs: All AEs (Total, N = 19): 16 (84.2%) n (%) and 16 (84.2) n (%) | ARRY-382-related AEs: Amylase increased (Total, N = 19): 5 (26.3) n (%) | ARRY-382-related AEs: Blood CPK increased (Total, N = 19): 7 (36.8) n (%) | ARRY-382-related AEs: Blood alkaline phosphatase increased (Total, N = 19): 5 (26.3) n (%) | ARRY-382-related AEs: Chills (Total, N = 19): 2 (10.5) n (%) | ARRY-382-related AEs: Fatigue (Total, N = 19): 4 (21.1) n (%) | ARRY-382-related AEs: Lipase increased (Total, N = 19): 6 (31.6) n (%) | ARRY-382-related AEs: Nausea (Total, N = 19): 3 (15.8) n (%) | ARRY-382-related AEs: Pruritus (Total, N = 19): 4 (21.1) n (%) | ARRY-382-related AEs: Pyrexia (Total, N = 19): 2 (10.5) n (%) | ARRY-382-related AEs: Rash maculo-papular (Total, N = 19): 4 (21.1) n (%) | ARRY-382-related AEs: Thrombocytopenia (Total, N = 19): 2 (10.5) n (%) | ARRY-382-related increased ALT (all patients): 36.8% | ARRY-382-related increased AST (all patients): 42.1% | ARRY-382-related increased CPK (all patients): 36.8% | Patients reporting DLTs (overall): 3/19 | Periorbital edema (overall): 5.3%
